From ChEMBL document CHEMBL3871280, “Bis(N-amidinohydrazones) and N-(amidino)-N'-aryl-bishydrazones: New classes of antibacterial/antifungal agents” (Bioorg Med Chem, 2017)
Values after ≈ are worked out from the molar mass of the structure shown.

Experiments:
[1] = Cytotoxicity against human BEAS2B cells assessed as reduction in cell survival; type: toxicity, cell-based; details: beas-2b
[2] = Antifungal activity against fluconazole/itraconazole/voriconazole-susceptible Candida albicans ATCC 2876; type: functional
[3] = Antifungal activity against fluconazole/itraconazole/voriconazole-resistant Candida albicans ATCC 90819; type: functional
Klebsiella pneumoniae = assay: Antibacterial activity against Klebsiella pneumoniae ATCC 27736; type: functional
[4] = system: Mycolicibacterium smegmatis; assay: Antimycobacterial activity against Mycobacterium smegmatis MC2 155; type: functional; details: str. MC2 155
How it was run: (§1)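 Values were set in μM and converted to μg/mL for presentation. Amikacin, ampicillin and ofloxacin served as positive controls.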

[5] = Antifungal activity against fluconazole/itraconazole/voriconazole-resistant Candida albicans ATCC 1237; type: functional
Acinetobacter baumannii = assay: Antibacterial activity against Acinetobacter baumannii ATCC 19606; type: functional
[6] = Antifungal activity against fluconazole/itraconazole/voriconazole-resistant Candida albicans ATCC 64124; type: functional
[7] = Antibacterial activity against Salmonella enterica ATCC 14028; type: functional
[8] = Cytotoxicity against human A549 cells assessed as reduction in cell survival; type: toxicity, cell-based
Staphylococcus aureus = assay: Antibacterial activity against methicillin-resistant Staphylococcus aureus; type: functional; how it was run: as §1
Candida albicans = assay: Antifungal activity against Candida albicans ATCC 1003; type: functional
Listeria monocytogenes = assay: Antibacterial activity against Listeria monocytogenes ATCC 19115; type: functional
[9] = Antifungal activity against fluconazole/itraconazole/voriconazole-resistant Candida albicans ATCC 10231; type: functional
[10] = Antifungal activity against fluconazole/itraconazole/voriconazole-susceptible Candida albicans ATCC 2310; type: functional
Pseudomonas aeruginosa = assay: Antibacterial activity against Pseudomonas aeruginosa ATCC 27853; type: functional
Escherichia coli = assay: Antibacterial activity against Escherichia coli MC1061; type: functional; how it was run: as §1
Enterobacter cloacae = assay: Antibacterial activity against Enterobacter cloacae ATCC 13047; type: functional; details: subsp. cloacae ATCC 13047
Bacillus subtilis = assay: Antibacterial activity against Bacillus subtilis 168; type: functional; details: subsp. subtilis str. 168
Enterococcus = assay: Antibacterial activity against vancomycin-resistant Enterococcus; type: functional; how it was run: as §1

SMILES | IC50 [1] | MIC [2] | MIC [3] | MIC (Klebsiella pneumoniae) | MIC [4] | MIC [5] | MIC (Acinetobacter baumannii) | MIC [6] | MIC [7] | IC50 [8] | MIC (Staphylococcus aureus) | MIC (Candida albicans) | MIC (Listeria monocytogenes) | MIC [9] | MIC [10] | MIC (Pseudomonas aeruginosa) | MIC (Escherichia coli) | MIC (Enterobacter cloacae) | MIC (Bacillus subtilis) | MIC (Enterococcus)
C/C(=N\NC(=N)N)c1cccc(/C(C)=N/NC(=N)N)c1.Cl.Cl | 33 µg/mL | 22.5 µM | > 90.1 µM | > 500 µM | 15.6 µM | 90.1 µM | > 500 µM | > 90.1 µM | 62.5 to 250 µM | 31.2 µg/mL | > 500 µM | > 90.1 µM | 250 µM | > 90.1 µM | 90.1 µM | 500 µM | > 500 µM | > 500 µM | 250 µM | 125 µM
CC1(C)S[C@@H]2[C@H](NC(=O)[C@H](N)c3ccccc3)C(=O)N2[C@H]1C(=O)O [AMPICILLIN] |  |  |  | > 250 µM | > 250 µM |  | > 250 µM |  | 250 µM (≈ 87.4 µg/mL) |  | 250 µM (≈ 87.4 µg/mL) |  | 250 µM (≈ 87.4 µg/mL) |  |  | > 250 µM | > 250 µM | > 250 µM | > 250 µM | 250 µM (≈ 87.4 µg/mL)
C/C(=N\NC(=N)N)c1ccc(-c2ccc(/C(C)=N/NC(=N)N)cc2)cc1.Cl.Cl | 1.7 µg/mL | 4.7 µM | 9.2 µM | 15.6 µM | > 500 µM | > 73.9 µM | > 500 µM | 4.7 µM | > 500 µM | 6.3 µg/mL | > 500 µM | 18.4 µM | > 500 µM | 4.7 to 9.2 µM | 9.2 µM | 2 µM | 62.5 µM | 125 µM | > 500 µM | > 500 µM
CC1COc2c(N3CCN(C)CC3)c(F)cc3c(=O)c(C(=O)O)cn1c23 (stereo unspecified) [OFLOXACIN] |  |  |  | 15.6 to 31.3 µM (≈ 5.64 to 11.3 µg/mL) | 15.6 µM (≈ 5.64 µg/mL) |  | ≤ 0.5 µM |  | 15.6 to 31.3 µM (≈ 5.64 to 11.3 µg/mL) |  | 1 µM (≈ 0.361 µg/mL) |  | 1 µM (≈ 0.361 µg/mL) |  |  | 3.9 µM (≈ 1.41 µg/mL) | 3.9 to 7.8 µM (≈ 1.41 to 2.82 µg/mL) | ≤ 0.5 µM | ≤ 0.5 µM | 7.8 µM (≈ 2.82 µg/mL)
C/C(=N\NC(=N)N)c1ccc(Oc2ccc(/C(C)=N/NC(=N)N)cc2)cc1.Cl.Cl | 2.9 µg/mL | 8.9 µM | 17.8 µM | 62.5 µM | 125 to 250 µM | 17.8 µM | 62.5 µM | 17.8 µM | 125 µM | 3.9 µg/mL | 125 µM | 17.8 µM | 62.5 µM | 17.8 µM | 17.8 µM | 62.5 µM | 125 µM | 250 µM | 125 µM | 3.9 µM
NCC[C@H](O)C(=O)N[C@@H]1C[C@H](N)[C@@H](O[C@H]2O[C@H](CN)[C@@H](O)[C@H](O)[C@H]2O)[C@H](O)[C@H]1O[C@H]1O[C@H](CO)[C@@H](O)[C@H](N)[C@H]1O [AMIKACIN] |  |  |  | 31.3 µM (≈ 18.3 µg/mL) | 15.6 µM (≈ 9.14 µg/mL) |  | 31.3 µM (≈ 18.3 µg/mL) |  | 3.9 to 7.8 µM (≈ 2.28 to 4.57 µg/mL) |  | 31.3 µM (≈ 18.3 µg/mL) |  | 3.9 µM (≈ 2.28 µg/mL) |  |  | 62.5 µM (≈ 36.6 µg/mL) | 31.3 µM (≈ 18.3 µg/mL) | 62.5 µM (≈ 36.6 µg/mL) | 3.9 to 15.6 µM (≈ 2.28 to 9.14 µg/mL) | 125 µM (≈ 73.2 µg/mL)
Cl.Cl.N=C(N)N/N=C/c1ccc(-c2ccc(/C=N/NC(=N)N)cc2)cc1 | 3 µg/mL | 19.7 µM | > 79.2 µM | > 500 µM | > 500 µM | 39.5 µM | > 500 µM | > 79.2 µM | > 500 µM | 6.6 µg/mL | 3.9 µM | 19.7 µM | 1 µM | 39.5 µM | > 79.2 µM | > 500 µM | > 500 µM | > 500 µM | > 500 µM | 2 µM
C/C(=N\NC(=N)N)c1ccc(-c2ccc(/C(C)=N/Nc3ccccc3Cl)cc2)cc1 |  | 34.3 µM (≈ 14.4 µg/mL) | 34.3 µM (≈ 14.4 µg/mL) | 62.5 to 125 µM (≈ 26.2 to 52.4 µg/mL) | 500 µM (≈ 209 µg/mL) | 34.3 µM (≈ 14.4 µg/mL) | 62.5 µM (≈ 26.2 µg/mL) | 68.7 µM (≈ 28.8 µg/mL) | 62.5 to 125 µM (≈ 26.2 to 52.4 µg/mL) |  | 125 µM (≈ 52.4 µg/mL) | 34.3 µM (≈ 14.4 µg/mL) | 62.5 to 125 µM (≈ 26.2 to 52.4 µg/mL) | 34.3 µM (≈ 14.4 µg/mL) | 34.3 µM (≈ 14.4 µg/mL) | 500 µM (≈ 209 µg/mL) | 500 µM (≈ 209 µg/mL) | 500 µM (≈ 209 µg/mL) | 62.5 to 125 µM (≈ 26.2 to 52.4 µg/mL) | 3.9 µM (≈ 1.63 µg/mL)
